Experiments:
[1] = tested on: SW-620; assay: Cytotoxicity against human SW620 cells after 72 hrs; type: functional
Outline: (§1)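 Cells seeded at 2.5×10^4 cells/mL (150 μL per well) and preincubated ~24 h at 37 °C, 5% CO₂. Compounds dissolved at 1.0 mg/mL in MeOH (stock), 50 μL added, then serially diluted 4-fold for eight concentrations. After 72 h further incubation, cells fixed with HBSS–formaldehyde–water (1:1:8) for 10 min. Stained with 0.0075% crystal violet for 15 min. Concentration giving total cell kill (IC100) read.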

[2] = tested on: HCT-116; assay: Cytotoxicity against human HCT116 cells after 72 hrs; type: functional; outline: as §1
[3] = Cytotoxicity against human A2780S cells after 72 hrs; type: functional, A2780; outline: as §1

Row | SMILES | IC100 [1] | IC100 [2] | IC100 [3]
1 | C[C@H]1C/C=C/[C@H]2[C@@H]3O[C@]3(C)[C@@H](C)[C@H]3[C@H](Cc4ccccc4)NC(=O)[C@]32OC(=O)O/C=C/[C@@](C)(O)C1=O [CYTOCHALASIN E] | 0.977 µg/mL | 0.244 µg/mL | <0.0153 µg/mL
2 | CC1CCC(=O)O[C@@]23C(=O)N[C@@H](Cc4ccccc4)[C@@H]2[C@H](C)[C@@]2(C)O[C@H]2[C@@H]3/C=C/CC(C)(O)C1=O (stereo partly specified) | 62.5 µg/mL | 15.6 µg/mL | 15.6 µg/mL
3 | CC1/C=C/C(=O)O[C@@]23C(=O)N[C@@H](Cc4ccccc4)[C@@H]2[C@H](C)[C@@]2(C)O[C@H]2[C@@H]3/C=C/CC(C)C1O (stereo partly specified) | 15.6 µg/mL | 3.91 µg/mL | 3.91 µg/mL
4 | CC1CCC(=O)O[C@@]23C(=O)N[C@@H](Cc4ccccc4)[C@@H]2[C@H](C)[C@@]2(C)O[C@H]2[C@@H]3/C=C/CC(CO)C1=O (stereo partly specified) | – | 15.6 µg/mL | 3.91 µg/mL

Source: ChEMBL document CHEMBL1154990, “Three new cytochalasins produced by an endophytic fungus in the genus Rhinocladiella” (2000)
